# Assay outcomes as filed in PubChem BioAssay.
# Calb FLC: affects C. albicans growth with fluconazole; C. albicans CaCi-2 (fluconazole-resistant clinical isolate) + fluconazole, Alamar Blue growth, 48 h; growth inhibition, % (no concentration beside the values); 0.57% of 300,000 active;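 active means growth inhibition above about 58% in most replicates, limit read from the data, passing the limit was not always enough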;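 further: all wells also contain fluconazole at 8 µg/ml as a sub-toxic cotreatment; 0% = median of DMSO wells and 100% = median of geldanamycin control wells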
# ASAP1 GAP inh: blocks human ASAP1-stimulated Arf1 GTP hydrolysis; inhibition, % at 16.5 µM; GDP FP detection; 0.19% of 360,000 active; in the data active means inhibition above about 25%;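 further: 0% = vehicle with enzyme and substrate and 100% = no enzyme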
# Target sequence (Q9ULH1 325-724 limits assumed): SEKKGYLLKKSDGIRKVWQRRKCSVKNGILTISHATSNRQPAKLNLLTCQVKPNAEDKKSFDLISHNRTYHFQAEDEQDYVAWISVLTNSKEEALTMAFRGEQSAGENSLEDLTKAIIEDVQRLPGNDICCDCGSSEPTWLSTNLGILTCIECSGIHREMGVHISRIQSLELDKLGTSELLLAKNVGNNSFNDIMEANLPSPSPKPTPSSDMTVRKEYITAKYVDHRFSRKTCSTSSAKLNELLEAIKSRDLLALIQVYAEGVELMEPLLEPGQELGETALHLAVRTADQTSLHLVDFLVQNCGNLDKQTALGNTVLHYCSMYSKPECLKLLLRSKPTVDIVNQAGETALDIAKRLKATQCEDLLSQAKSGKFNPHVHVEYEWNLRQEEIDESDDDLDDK
# PHOSPHO1 inh: PHOSPHO1 (human) inhibition | recombinant PHOSPHO1, absorbance phosphatase assay | inhibition, % at 13.3 µM | AID 1565 | 1.1% of 290,000 active | Q8TCT1; in the data active means inhibition above about 60%
# VIM-2 inh: blocks Pseudomonas aeruginosa VIM-2 metallo-beta-lactamase; purified VIM-2, nitrocefin hydrolysis, epi-absorbance fluorescence; inhibition, % at 5.6 µM; 0.89% of 290,000 active;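 active means inhibition above the mean of all tested compounds plus 3 SD, cutoff set per screening run, cut at about 7.5% in these data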;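 further: red hydrolysis product quenches plate fluorescence so inhibitors raise well fluorescence; 0% = enzyme with DMSO and 100% = DMSO without enzyme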
# ARFGAP1 inhibitor: inhibits rat ARF GTPase activating protein 1. Q62848. Arfgap1-stimulated ARF1 GTP hydrolysis, GDP FP detection. inhibition, % at 16.5 µM. 0.26% of 360,000 active. AID 651572;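 active means inhibition above a per-plate limit, mean inhibition of low control wells plus 3 SD, cut at about 25% in these data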;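 further: 0% = DMSO wells with enzyme and 100% = wells lacking Arfgap1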
# Target sequence (Q62848 1-136 limits assumed): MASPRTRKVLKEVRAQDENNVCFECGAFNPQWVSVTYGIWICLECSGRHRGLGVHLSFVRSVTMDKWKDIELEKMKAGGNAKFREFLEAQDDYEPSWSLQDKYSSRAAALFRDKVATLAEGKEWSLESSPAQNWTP
#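 Material: rat Arfgap1 catalytic domain, aa 1-136; also added: human ARF1(Δ1-17)-GTP substrate; compound dosing: one concentration, 16.5 µM, DMSO 1.26%; incubation: GTP hydrolysis reaction 2 h at 25 °C; measured by: Tracer-displacement fluorescence polarization with EDTA stop, 620/688 nm; evaluation: % inhibition from polarization; repeats: one replicate per compound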
# IMP-1 inh-1: inhibitors of Pseudomonas aeruginosa IMP-1 metallo-beta-lactamase. purified IMP-1, nitrocefin hydrolysis, epi-absorbance fluorescence. inhibition, % at 5.6 µM. 0.45% of 290,000 active. AID 1556;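 active means inhibition above the mean plus 3 SD of all compounds in the same screening run, cut at about 4.5% in these data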;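 further: 0% = IMP-1 with DMSO and 100% = DMSO wells lacking enzyme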
#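 Material – recombinant IMP-1 enzyme, purified · Amount – IMP-1 0.2 nM before substrate addition · Medium – HEPES buffer pH 7.1 with ZnSO4 and Brij 35 · Timing – 25 °C, 15 min preincubation, 25 min reaction · Measured by – plate fluorescence quenching by hydrolysis product, ex 480/em 530 nm · Read-out – percent enzyme inhibition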
# IMP-1 inh-2: blocks IMP-1 metallo-beta-lactamase in VIM-2 selectivity screen | shares compounds with VIM-2 inh | purified IMP-1, nitrocefin hydrolysis, epi-absorbance fluorescence | inhibition, % at 5.6 µM | 1,300 tested, under 10 active | AID 1856; call rule not given here;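 further: 0% = enzyme with vehicle and 100% = vehicle without enzyme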
# VIM-2 FRET ctr: VIM-2 FRET inhibition, artifact counter-screen | 23% of 1,300 active | AID 1857 | shares compounds with VIM-2 inh | purified VIM-2, CCF2 FRET substrate hydrolysis | inhibition, % at 5.6 µM;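 active means inhibition above the mean of all tested compounds plus 3 SD, cut at about 19% in these data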;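 further: 0% = VIM-2 plus DMSO and 100% = no enzyme wells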
# TEM-1 counter: selectivity counter-screen for VIM-2 inhibitors: E. coli TEM-1 inhibitors. shares compounds with VIM-2 inh. Purified TEM-1, nitrocefin hydrolysis, epi-absorbance fluorescence. inhibition, % at 5.6 µM. 3% of 1,300 active;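 active means inhibition above that campaign's mean inhibition plus 3 SD, cut at about 0.46% in these data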;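 further: 0% = TEM-1 with DMSO and 100% = TEM-1 with 100 µM potassium clavulanate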
# VIM-2 inh conf: confirmation of P. aeruginosa VIM-2 metallo-beta-lactamase inhibitors | 96% of 1,300 active | inhibition, % at 5.6 µM | purified VIM-2, nitrocefin hydrolysis, epi-absorbance | shares compounds with VIM-2 inh;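 active means inhibition of the VIM-2 beta-lactamase enzyme above about 11% from the earlier first-round screen, limit read from the data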;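 further: 0% = VIM-2 with DMSO and 100% = buffer wells without enzyme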
# * marks the source's active call; other numbers are inactive results; x = no result given. An excerpt weighted towards active compounds, which were near 2.6% of everything screened.
SMILES,Calb FLC,ASAP1 GAP inh,PHOSPHO1 inh,VIM-2 inh,ARFGAP1 inhibitor,IMP-1 inh-1,IMP-1 inh-2,VIM-2 FRET ctr,TEM-1 counter,VIM-2 inh conf
CC(C)c1ccc(CNC(=O)C2(C)CCCN2C)cc1 (configuration not stated),x,19.4,x,x,-2.1,x,x,x,x,x
c1ccc(-c2nc(-c3ccccn3)nc(-c3ccccn3)n2)nc1,7.0,6.6,48.3,21.3*,-8.1,-1.0,-2.7,-24.1,-5.6,44.5*
CCOC(=O)c1cnc2c(CC)cccc2c1NCCN1CCOCC1,3.1,8.3,40.1,14.1*,4.1,-1.9,-3.1,1.0,-6.3,23.6*
O=[N+]([O-])c1cc(CN2CCOCC2)c2cccnc2c1O,x,x,5.5,45.8*,x,-2.4,-4.4,3.7,-7.1,49.4*
CC(=O)N1CCN(c2ncnc3sc(-c4ccccc4)cc23)CC1,24.6,5.8,-19.3,2.5,7.4,0.0,x,x,x,x
Cc1cccc(-c2cc3nc(C)c(C)c(NCCCn4ccnc4)n3n2)c1,-0.8,-2.9,14.9,34.9*,-11.8,-1.2,-3.4,-27.5,-7.4,49.2*
CN1CCN(C(=O)c2cc3sc4ccccc4c3s2)CC1,4.2,2.8,7.8,1.2,-2.1,-0.6,x,x,x,x
COc1ccc2c(c1)c(=O)c(C(=O)O)c(-c1ccc3c(c1)OCO3)n2C,-0.1,-10.8,1.4,40.3*,1.7,-1.5,-2.9,73.2*,-5.7,59.0*
C=CCn1c(-c2ccc(OC)c(OC)c2)n[nH]c1=S,5.4,-3.9,-5.3,-1.0,0.4,-5.6,x,x,x,x
O=C(O)c1ccccc1NS(=O)(=O)c1cccc(-n2sc3ccccc3c2=O)c1,-3.2,9.0,35.1,19.1*,-14.8,-1.3,-2.9,-23.7,-6.7,16.7*
C=CCCC1CN(Cc2ccc(OC)cc2)S(=O)(=O)c2c(NCc3cc(OC)c(OC)c(OC)c3)cccc2O1 (configuration not stated),x,6.7,x,x,5.3,x,x,x,x,x
CCC(=O)N1CCN(c2ccc(NC(=O)c3ccc4c(c3)OCCO4)cc2)CC1,-1.3,0.6,36.5,1.0,-2.6,-0.7,x,x,x,x
O=c1c2cccc3c2c(nn1CN1CCOCC1)-c1ccccc1-3,15.2,x,30.0,25.6*,x,-2.1,-4.8,-1.2,-9.8,33.5*
Cc1ccc(-c2nn3c(C)nnc3c3ccccc23)cc1S(=O)(=O)NC(C)(C)CO,13.9,3.7,24.0,21.8*,1.1,-1.4,-4.8,1.9,-5.7,37.5*
Cc1c(OCC(=O)NCC(O)c2ccccc2)ccc2c(-c3ccccc3)cc(=O)oc12 (configuration not stated),80.5*,16.4,13.1,12.6*,0.2,-2.9,-2.2,-0.4,-7.0,26.3*
Cc1cccc(C(=O)NC(=S)NNC(=O)c2ccc(Cl)cc2)c1,-2.7,-2.8,12.1,-2.8,1.6,-0.7,x,x,x,x
Cc1c(OC(C)C(=O)NCc2cccnc2)ccc2c3c(c(=O)oc12)CCCC3 (configuration not stated),-5.6,1.4,12.3,13.6*,-7.0,-1.5,-2.2,-3.4,-11.9,24.0*
CC(Oc1ccc2c(c1)c1ccnc3c4ccccc4c(=O)n2c13)C(=O)NCCN1CCOCC1 (configuration not stated),1.9,1.6,29.1,26.8*,6.3,-1.8,-2.4,-7.7,-7.6,36.5*
COc1cc2c(cc1OCc1ccccc1)/C(=C/C(=O)OCc1ccccc1)OC2,x,4.5,x,x,6.0,x,x,x,x,x
Nc1[nH]c(C(=O)c2ccccc2)c(-c2cccc3ccccc23)c1C(=O)c1cccs1,x,7.4,x,x,-7.7,x,x,x,x,x
O=C(Cc1c[nH]c2ccccc12)Nc1ccc(Nc2cccnc2)c(-c2ccc(F)c(F)c2)c1,x,6.0,x,x,7.3,x,x,x,x,x
CC(C)C(=O)Nc1nnc(SCC(=O)NCc2cccs2)s1,0.8,-7.0,32.6,13.9*,2.4,-3.0,-2.7,41.1*,-5.1,26.3*
COc1ccc(OCC(=O)c2c(O)c3ccccc3oc2=O)cc1,-5.8,x,-35.4,-2.6,x,-6.4,x,x,x,x
CCCc1cc(=O)oc2c3c(cc(OCC(=O)N[C@@H](CSC)C(=O)O)c12)OC(C)(C)CC3,-4.1,0.5,39.4,37.0*,-1.3,-3.3,-2.2,67.8*,-6.9,43.9*
CCOc1ccc2nc(N3CCCC(C(=O)NC4CCCC4)C3)sc2c1 (configuration not stated),-4.8,-0.7,17.1,-1.4,13.1,-1.1,x,x,x,x
SMILES,Calb FLC,ASAP1 GAP inh,PHOSPHO1 inh,VIM-2 inh,ARFGAP1 inhibitor,IMP-1 inh-1,IMP-1 inh-2,VIM-2 FRET ctr,TEM-1 counter,VIM-2 inh conf
Cc1nc(-c2ccccn2)nc(SCC(=O)c2ccccc2)c1Cl,3.5,10.5,8.1,53.6*,7.1,-2.2,-4.1,-24.8,-5.9,72.3*
C=CCSc1nnc2nc3c(nn12)c1cc(C)ccc1n3CC=C,19.7,-12.2,-8.0,14.7*,4.5,-3.1,-2.3,2.8,-4.7,19.3*
CN1CCN(Cc2cc(=O)oc3cc4c(cc23)CCC4)CC1,-6.5,6.8,0.7,17.6*,15.3,-3.1,-3.5,1.1,-6.4,30.2*
CSc1nc2ccc3nc(NC(=O)c4ccc(C)cc4)sc3c2s1,1.0,-0.4,2.0,-2.4,-9.5,-1.6,x,x,x,x
CCCCCCN1C[C@@H](n2cc(-c3ccc(F)cc3)nn2)[C@H](O)C[C@@H]1c1ccccc1,x,-8.1,x,x,1.9,x,x,x,x,x
COc1ccc(C(=O)NCCNc2nc3cc(C)cc(C)c3cc2C#N)nc1,x,-5.0,x,x,-11.4,x,x,x,x,x
Cc1cc(N2CCNC[C@H]2C)ccc1N1CCN(Cc2ccccc2)[C@@H](C)C1,x,2.5,x,x,-6.6,x,x,x,x,x
COc1ccc(OC)c(C(O)c2ncc(-c3cccc4ccccc34)[nH]2)c1 (configuration not stated),x,1.0,x,x,-2.2,x,x,x,x,x
CCn1c(SCC(=O)N2CCN(C)CC2)nc2c1c(=O)n(C)c(=O)n2C,1.3,9.8,-6.5,54.5*,5.9,-1.9,-3.9,-3.5,-5.1,63.0*
COc1cccc(-c2cc3nc(NCc4ccc(C)cc4C)n(C)c(=O)c3s2)c1,x,2.7,x,x,14.1,x,x,x,x,x
C=CCN=C1NC(c2cccc(F)c2)C(C(=O)OC)=C(C)N1Cc1ccccc1C(F)(F)F (configuration not stated),x,-7.9,x,x,6.4,x,x,x,x,x
COCCNC(=O)c1c(N)sc2c1CCCC2,11.2,x,10.9,-1.6,x,-3.2,x,x,x,x
CN1CCN(c2ccc(NC(=O)c3ccc(-c4ccc(Cl)cc4)o3)cc2)CC1,54.4,11.5,22.6,28.3*,11.7,-1.3,-4.0,1.0,-12.2,41.8*
